Source: ChEMBL document CHEMBL2016446, “Trivalent ultrashort lipopeptides are potent pH dependent antifungal agents” (J Med Chem, 2012)
Converted amounts (≈) assume the structure as drawn. The source made the active and inactive calls. The calls are words filed in the database; no cut-off is given here.

What was measured:
[1] = Stability of the compound at 1 ug/uL after 2 hrs by RP-HPLC analysis in presence of proteinase K; format: ADME
Method in brief: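 Peptide at 1 μg/μL in PBS (400 μL) mixed with 8 μL proteinase K solution (5 μg/μL; 2% DMSO final). Intact peptide quantified by RP-HPLC on a C4 column, 0.1% TFA water/acetonitrile, 10–90% B over 40 min. Measured against a peptide injection taken before enzyme addition. Melittin served as enzyme-activity control.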

[2] = Ratio of LC50 for mouse RAW264.7 cells to MIC for Aspergillus fumigatus ATCC 26430; format: functional
Method in brief: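 LC50: RAW264.7 macrophages in supplemented DMEM, 2 × 10^5 cells/well overnight, then peptide at 3.12–200 μM for 16 h. Viability read by XTT; LC50 from dose–response curves. MIC: CLSI M38-A2 broth microdilution, 2 × 10^3 CFU/mL A. fumigatus ATCC 26430 in RPMI 1640/0.165 M MOPS (pH 5.5 or 7.5). Serial 2-fold dilutions, 35 °C for 48 h, growth scored visually. In vitro values are means of duplicates.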

Aspergillus fumigatus [3] = test: Antifungal activity against Aspergillus fumigatus ATCC 26430 after 48 hrs at pH 5.5; format: functional; conditions: ATCC 26430, 48 h
Method in brief: (§1)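 The method followed CLSI M38-A2 (Aspergillus) or M27-A3. Medium was RPMI 1640 with 0.165 M MOPS and L-glutamine, without NaHCO3, at pH 5.5 or 7.5. Inoculum of 2 × 10^3 CFU/mL was mixed 1:1 with serial 2-fold peptide dilutions. Incubation was at 35 °C: 48 h for A. fumigatus and C. albicans, 72 h for C. neoformans. MIC was read by eye as no growth. Values are averages of duplicates.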

[4] = Toxicity in human RBC assessed as hemolytic activity at 125 uM at pH 7.5 after 60 mins by spectrophotometry; format: cell-based; conditions: erythrocyte, pH 7.5, 1 h
Method in brief: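 Human erythrocytes (4% final) were incubated with peptide in PBS for 60 min at 37 °C. Hemoglobin release was read as supernatant absorbance at 540 nm. PBS alone served as the 0% reference and 1% Triton as the 100% reference. Values are averages of duplicates.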

Candida albicans [5] = test: Antifungal activity against Candida albicans ATCC 10231 after 48 hrs at pH 7.5; format: functional; conditions: ATCC 10231, 48 h; method in brief: as §1
Aspergillus fumigatus [6] = test: Antifungal activity against Aspergillus fumigatus Af293 infected in immunocompromized ICR mouse assessed as reduction in fungal load in spleen at 4.5 mg/kg, at pH 5.5 it administered on day 1 and 4 measured after 5 days post infection (reference value: 10 to 140 CFU); format: functional; conditions: route endotracheal
Mus musculus [7] = test: Toxicity in immunocompromized ICR mouse assessed as weight loss at 9 mg/kg, at pH 5.5 it administered on day 1, 4, 7 and 11 monitored for 28 days; format: organism-based; design: dose 9 mg/kg, route endotracheal; conditions: in vivo, inhaled_or_intranasal, pH 5.5, 9 mg/kg, 672 h
Method in brief: (§2)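 Six-week-old female ICR mice (n = 5) were immunosuppressed with cortisone acetate (150 mg/kg in PBS/0.1% Tween 80, s.c.) 4 days before the first dose, on that day, and 2 and 4 days after. Peptide in saline at pH 5.5 was given i.t. on days 1, 4, 7 and 11. Survival, weight, appearance and behaviour were followed for 28 days.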

Candida albicans [8] = test: Antifungal activity against Candida albicans ATCC 10231 after 48 hrs at pH 5.5; format: functional; conditions: ATCC 10231, 48 h; method in brief: as §1
Aspergillus fumigatus [9] = test: Antifungal activity against Aspergillus fumigatus Af293 infected in immunocompromized ICR mouse assessed as reduction in fungal load in lung at 4.5 mg/kg, at pH 5.5 it administered on day 1 and 4 measured after 5 days post infection (reference value: 80 to 12920 CFU); format: functional; conditions: route endotracheal
Aspergillus fumigatus [10] = test: Antifungal activity against Aspergillus fumigatus Af293 infected in immunocompromized ICR mouse assessed as reduction in fungal load in kidney at 4.5 mg/kg, at pH 5.5 it administered on day 1 and 4 measured after 5 days post infection (reference value: 20 to 5400 CFU); format: functional; conditions: route endotracheal
RAW264.7 = test: Cytotoxicity against mouse RAW264.7 cells at 200 uM after 16 hrs by XTT assay; format: cell-based; conditions: raw264.7, 16 h
Method in brief: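 RAW264.7 macrophages were grown in DMEM with 10% FBS, L-glutamine, pyruvate and nonessential amino acids at 37 °C, 5% CO2. Cells were seeded at 2 × 10^5 per well overnight, then exposed to peptides at 3.12–200 μM for 16 h. Medium was replaced with fresh medium plus XTT reagent. LC50 was taken from dose–viability curves.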

Cryptococcus neoformans [11] = test: Antifungal activity against Cryptococcus neoformans ATCC MYA422 after 72 hrs at pH 7.5; format: functional; conditions: ATCC MYA422, 72 h; method in brief: as §1
Aspergillus fumigatus [12] = test: Antifungal activity against Aspergillus fumigatus ATCC 26430 after 48 hrs at pH 7.5; format: functional; conditions: ATCC 26430, 48 h; method in brief: as §1
Mus musculus [13] = test: Toxicity in immunocompromized ICR mouse assessed as visible signs of toxicity at 9 mg/kg, at pH 5.5 it administered on day 1, 4, 7 and 11 monitored for 28 days; format: organism-based; design: dose 9 mg/kg, route endotracheal; conditions: in vivo, inhaled_or_intranasal, pH 5.5, 9 mg/kg, 672 h; method in brief: as §2
Cryptococcus neoformans [14] = test: Antifungal activity against Cryptococcus neoformans ATCC MYA422 after 72 hrs at pH 5.5; format: functional; conditions: ATCC MYA422, 72 h; method in brief: as §1
Aspergillus fumigatus [15] = test: Antifungal activity against Aspergillus fumigatus Af293 infected in immunocompromized ICR mouse assessed as survival rate at 4.5 mg/kg, at pH 5.5 it administered on day 1, 4, 7 and 11 monitored for 28 days relative to control; format: functional; conditions: route endotracheal
Method in brief: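 Six-week-old female ICR mice immunocompromised with cortisone acetate (150 mg/kg in PBS/0.1% Tween 80, s.c.) 4 days before treatment, on day of first treatment, and 2 and 4 days after. A. fumigatus lung infection on day 1. Lipopeptide given i.t. at 4.5 mg/kg (50 μL, pH 5.5) on days 1, 4, 7 and 11. Controls: saline, amphotericin B 1 mg/kg i.p. Survival followed 28 days; n = 9–10.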

Staphylococcus aureus [16] = test: Antibacterial activity against Staphylococcus aureus ATCC 6538P after 18 to 20 hrs at pH 5.5; format: functional, organism-based
Method in brief: (§3)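 Broth microdilution in LB: bacterial suspension at 10^6 CFU/mL mixed 1:1 with serial 2-fold peptide dilutions, made from a 1 mg/mL aqueous stock. Strains were E. coli ATCC D21 and S. aureus ATCC 6538P. MIC was the lowest concentration with no growth after 18–20 h. Values are averages of duplicate experiments.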

Escherichia coli [17] = test: Antibacterial activity against Escherichia coli ATCC D21 after 18 to 20 hrs at pH 5.5; format: functional, organism-based; method in brief: as §3
Aspergillus fumigatus [18] = test: Induction of membrane damage in Aspergillus fumigatus at 1.56 to 100 uM at pH 5.5 by Sytox green-based fluorescence assay; format: functional, organism-based
Method in brief: (§4)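 A. fumigatus at 2 × 10^3 CFU/mL in RPMI/MOPS (pH 7.4 or 5.5) was grown 20 h at 35 °C. Sytox green was added at 0.2 μM final in sodium phosphate buffer (pH 5.5 or 7.5) for 15 min. Peptides were then added at 100–1.56 μM final. Fluorescence (ex 485/em 530 nm) was read after 1 h.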

Staphylococcus aureus [19] = test: Antibacterial activity against Staphylococcus aureus ATCC 6538P after 18 to 20 hrs at pH 7.5; format: functional, organism-based; method in brief: as §3
Escherichia coli [20] = test: Antibacterial activity against Escherichia coli ATCC D21 after 18 to 20 hrs at pH 7.5; format: functional, organism-based; method in brief: as §3
Aspergillus fumigatus [21] = test: Induction of membrane depolarization in Aspergillus fumigatus at 1.56 to 100 uM at pH 7.5 by DiSC3(5)-based fluorescence assay; format: functional, organism-based
Method in brief: (§5)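 A. fumigatus was pregrown 20 h at 35 °C from 2 × 10^3 CFU/mL in RPMI/MOPS (pH 7.4 or 5.5). Cells were loaded with DiSC3(5) at 0.2 μM final in sodium phosphate buffer (pH 5.5 or 7.5) for 15 min. Peptides were added at 1.56–100 μM final, and fluorescence (ex 640/em 660 nm) was read after 1 h.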

Aspergillus fumigatus [22] = test: Induction of membrane depolarization in Aspergillus fumigatus at 1.56 to 100 uM at pH 5.5 by DiSC3(5)-based fluorescence assay; format: functional, organism-based; method in brief: as §5
Aspergillus fumigatus [23] = test: Induction of membrane damage in Aspergillus fumigatus at 1.56 to 100 uM at pH 7.5 by Sytox green-based fluorescence assay; format: functional, organism-based; method in brief: as §4

SMILES	MIC (Aspergillus fumigatus [3])	MIC (Candida albicans [5])	MIC (Candida albicans [8])	MIC (Cryptococcus neoformans [11])	MIC (Aspergillus fumigatus [12])	MIC (Cryptococcus neoformans [14])	Activity (Aspergillus fumigatus [18])	Activity (Aspergillus fumigatus [21])	Activity (Aspergillus fumigatus [22])	Activity (Aspergillus fumigatus [23])	further results
CCCCCCCCCCCCCC(=O)N[C@@H](Cc1c[nH]cn1)C(=O)N[C@@H](Cc1c[nH]cn1)C(=O)N1CCCN(C(=O)[C@H](Cc2c[nH]cn2)NC(=O)[C@H](Cc2c[nH]cn2)NC(=O)CCCCCCCCCCCCC)Cc2cc(cc(C(N)=O)c2)CN(C(=O)[C@H](Cc2c[nH]cn2)NC(=O)[C@H](Cc2c[nH]cn2)NC(=O)CCCCCCCCCCCCC)CCC1 [listing 1 of 2 here]	3.12 µM (≈ 5.4 µg/mL)	> 100 µM	> 100 µM	> 100 µM	> 100 µM	3.12 µM (≈ 5.4 µg/mL)	–	–	–	–	remaining at 2 h, 1 ug/uL ([1]; proteinase K, read-out: Stability): 80%; Ratio [2]: 64; Activity [4]: Non-toxic; CFU (Aspergillus fumigatus [6]): 20; Activity (Mus musculus [7]): Non-toxic; CFU (Aspergillus fumigatus [9]): 40; CFU (Aspergillus fumigatus [10]): 70; Activity (RAW264.7): Non-toxic; Activity (Mus musculus [13]): Non-toxic
CCCCCCCCCCCCCC(=O)N[C@@H](Cc1c[nH]cn1)C(=O)N[C@@H](Cc1c[nH]cn1)C(=O)N1CCCN(C(=O)[C@H](Cc2c[nH]cn2)NC(=O)[C@H](Cc2c[nH]cn2)NC(=O)CCCCCCCCCCCCC)Cc2cc(cc(C(N)=O)c2)CN(C(=O)[C@H](Cc2c[nH]cn2)NC(=O)[C@H](Cc2c[nH]cn2)NC(=O)CCCCCCCCCCCCC)CCC1 [listing 2 of 2 here]	–	–	–	–	–	–	–	–	–	–	survival at 4.5 mg/kg (Aspergillus fumigatus [15]): 55%
CCCCCC(=O)N[C@@H](Cc1cnc[nH]1)C(=O)N[C@@H](Cc1cnc[nH]1)C(=O)N1CCCN(C(=O)[C@H](Cc2cnc[nH]2)NC(=O)[C@H](Cc2cnc[nH]2)NC(=O)CCCCC)Cc2cc(cc(C(N)=O)c2)CN(C(=O)[C@H](Cc2cnc[nH]2)NC(=O)[C@H](Cc2cnc[nH]2)NC(=O)CCCCC)CCC1	> 100 µM	> 100 µM	> 100 µM	> 100 µM	> 100 µM	> 100 µM	inactive	inactive	inactive	inactive	Activity (Staphylococcus aureus [16]): inactive; Activity (Escherichia coli [17]): inactive; Activity (Staphylococcus aureus [19]): inactive; Activity (Escherichia coli [20]): inactive
CC[C@H](C)[C@H](NC(=O)CN)C(=O)NCC(=O)N[C@@H](C)C(=O)N[C@H](C(=O)N[C@@H](CC(C)C)C(=O)N[C@@H](CCCCN)C(=O)N[C@H](C(=O)N[C@@H](CC(C)C)C(=O)N[C@H](C(=O)N[C@H](C(=O)NCC(=O)N[C@@H](CC(C)C)C(=O)N1CCC[C@H]1C(=O)N[C@@H](C)C(=O)N[C@@H](CC(C)C)C(=O)N[C@H](C(=O)N[C@@H](CO)C(=O)N[C@@H](Cc1c[nH]c2ccccc12)C(=O)N[C@H](C(=O)N[C@@H](CCCCN)C(=O)N[C@@H](CCCNC(=N)N)C(=O)N[C@@H](CCCCN)C(=O)N[C@@H](CCCNC(=N)N)C(=O)N[C@@H](CCC(N)=O)C(=O)N[C@@H](CCC(N)=O)C(N)=O)[C@@H](C)CC)[C@@H](C)CC)[C@@H](C)O)[C@@H](C)O)C(C)C)C(C)C [MELITTIN]	–	–	–	–	–	–	Active	Active	Active	Active	Stability ([1]; 2 h): Unstable
